Test results from ChEMBL document CHEMBL1126655, “Synthesis and antiviral activity of novel isonucleoside analogs” (J Med Chem, 1993).

Legend:
Human betaherpesvirus 5 = test: Antiviral activity against Human cytomegalovirus (AD169 strain); format: functional; settings: read-out: ID50 (the source's name)
Summary of the method: (§1)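 WI-38 monolayers were infected, with virus adsorbed for 1–2 h. They were then overlaid with EMEM maintenance medium (1% carboxymethyl cellulose, 2.5% FBS) containing duplicate drug dilutions. Monolayers were stained after 4–6 days at 37 °C. ID50 was taken as the concentration giving 50% plaque reduction versus virus controls. Titrations were done in duplicate.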

Human alphaherpesvirus 1 [1] = test: Antiviral activity against Herpes simplex virus-1 (Schooler strain); format: functional; settings: read-out: ID50 (the source's name); summary of the method: as §1
Human alphaherpesvirus 3 = test: Antiviral activity against Varicella zoster virus (Ellen strain); format: functional; settings: read-out: ID50 (the source's name); summary of the method: as §1
Human alphaherpesvirus 1 [2] = test: Antiviral activity against Herpes simplex virus-1 (Schooler); format: functional; settings: read-out: ID50 (the source's name); summary of the method: as §1
Human alphaherpesvirus 2 = test: Antiviral activity against Herpes simplex virus-2 (thymidine kinase deficient strains isolated as BVaraU resistant mutants of HSV-1 (KOS)); format: functional; settings: read-out: ID50 (the source's name)
[3] = Antiviral activity against Herpes simplex virus-1 (KOS strain); format: functional; settings: Human alphaherpesvirus 1; read-out: ID50 (the source's name); summary of the method: as §1
Human alphaherpesvirus 1 [4] = test: Antiviral activity against Herpes simplex virus-1 (thymidine kinase deficient strains isolated as BVaraU resistant mutants of HSV-1 (KOS)); format: functional; settings: read-out: ID50 (the source's name); summary of the method: as §1
Mus musculus [5] = test: Protective dose against Herpes simplex virus type type -1 infection in mice at 200 mg/kg; format: functional; settings: read-out: PD50
Summary of the method: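 Female Swiss-Webster mice (20–23 g), 10 per group, infected intraperitoneally with 10^3 PFU HSV-1 strain Schooler (Vero freeze-thaw extract) in 0.3% BSA-PBS. Subcutaneous dosing in PBS twice daily from 1 h postinfection for 5 days, 12.5–200 mg/kg/day. Survival scored over 21 days; PD50 from survival by probit analysis.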

Mus musculus [6] = test: Protective dose against Herpes simplex virus type type -2 infection in mice at 200 mg/kg; format: functional; settings: read-out: PD50
Summary of the method: (§2)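 Female Swiss-Webster mice (20–23 g), 10 per group, infected intraperitoneally with 10^6 PFU HSV-2 strain Curtis (Vero freeze-thaw extract) in 0.3% BSA-PBS. Drug given subcutaneously in PBS twice daily from 1 h postinfection for 5 days, doses 12.5–200 mg/kg/day. Survival followed 21 days; PD50 by probit analysis; mean day of death by Student's t-test versus placebo.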

WI-38 [7] = test: Tested for growth inhibition againstWI-38 cells; format: functional; settings: Homo sapiens, read-out: ID50 (the source's name)
Summary of the method: (§3)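 WI-38 cells seeded at 1.2 × 10^6 per well, incubated overnight at 37 °C, then refed with growth medium (EMEM, 10% FBS) holding serial drug dilutions or none, for 3 more days at 37 °C. Quadruplicate cultures per concentration trypsinized and counted daily for viable cells by trypan blue exclusion.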

Vaccinia virus = test: Antiviral activity against vaccinia virus (CL strain); format: functional; settings: Orthopoxvirus vaccinia; read-out: ID50 (the source's name)
Mus musculus [8] = test: Number of survivors against Herpes simplex virus type-1 infection in mice at 100 mg/kg/day out of total 10 tested; format: functional
Summary of the method: (§4)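 Female Swiss-Webster mice (20–23 g, 10 per group) were infected ip with 10^3 PFU HSV-1 Schooler in 0.3% BSA-PBS. Drug was given sc twice daily in PBS, starting 1 h postinfection, for 5 days. Survival was followed for 21 days. Mean day of death of dead animals was compared with placebo-treated infected controls by Student's t-test.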

Mus musculus [9] = test: Number of survivors against Herpes simplex virus type-1 infection in mice at 150 mg/kg/day out of total 10 tested; format: ADME, organism-based; settings: in vivo; summary of the method: as §4
Mus musculus [10] = test: Number of survivors against Herpes simplex virus type-1 infection in mice at 200 mg/kg/day out of total 10 tested; format: functional; summary of the method: as §4
Mus musculus [11] = test: Number of survivors against Herpes simplex virus type-1 infection in mice at 25 mg/kg/day out of total 10 tested; format: functional; summary of the method: as §4
Mus musculus [12] = test: Number of survivors against Herpes simplex virus type-2 infection in mice at 100 mg/kg/day out of total 10 tested; format: functional
Summary of the method: (§5)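 Female Swiss-Webster mice (20–23 g, 10 per group) were infected ip with 10^6 PFU HSV-2 Curtis in 0.3% BSA-PBS. Dosing was sc twice daily in PBS from 1 h postinfection for 5 days. Survival was recorded over 21 days. Mean day of death was computed for dead mice and compared with placebo-treated infected controls by Student's t-test.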

Mus musculus [13] = test: Number of survivors against Herpes simplex virus type-2 infection in mice at 12.5 mg/kg/day out of total 10 tested; format: functional; summary of the method: as §5
Mus musculus [14] = test: Number of survivors against Herpes simplex virus type-2 infection in mice at 200 mg/kg/day out of total 10 tested; format: functional; summary of the method: as §5
Mus musculus [15] = test: Number of survivors against Herpes simplex virus type-2 infection in mice at 25 mg/kg/day out of total 10 tested; format: functional; summary of the method: as §2
Mus musculus [16] = test: Day of death in lethal test against herpes simplex virus type-1 at 100 mg/kg/day; format: ADME, organism-based; settings: in vivo; summary of the method: as §4
Mus musculus [17] = test: Day of death in lethal test against herpes simplex virus type-1 at 12.5 mg/kg/day; format: ADME, organism-based; settings: in vivo; summary of the method: as §4
Mus musculus [18] = test: Day of death in lethal test against herpes simplex virus type-1 at 150 mg/kg/day; format: functional; summary of the method: as §4
Mus musculus [19] = test: Day of death in lethal test against herpes simplex virus type-1 at 50 mg/kg/day; format: ADME, organism-based; settings: in vivo; summary of the method: as §4
Mus musculus [20] = test: Day of death in lethal test against herpes simplex virus type-2 at 100 mg/kg/day; format: ADME, organism-based; settings: in vivo; summary of the method: as §5
Mus musculus [21] = test: Day of death in lethal test against herpes simplex virus type-2 at 12.5 mg/kg/day; format: ADME, organism-based; settings: in vivo; summary of the method: as §5
Mus musculus [22] = test: Day of death in lethal test against herpes simplex virus type-2 at 25 mg/kg/day; format: ADME, organism-based; settings: in vivo; summary of the method: as §5
Mus musculus [23] = test: Day of death in lethal test against herpes simplex virus type-2 at 50 mg/kg/day; format: ADME, organism-based; settings: in vivo; summary of the method: as §5
Mus musculus [24] = test: Day of death in lethal test against herpes simplex virus type-1 at 25 mg/kg/day; format: ADME, organism-based; settings: in vivo; summary of the method: as §4
WI-38 [25] = test: Tested for growth inhibition against WI-38 cells; format: functional; settings: Homo sapiens, read-out: ID50 (the source's name); summary of the method: as §3

`O=c1[nH]c(=O)n([C@@H]2CO[C@H](CO)[C@H]2CO)cc1I` gave an IC50 (Human betaherpesvirus 5) greater than 270 µM, an IC50 (Human alphaherpesvirus 1 [1]) of 140 µM and an IC50 (Human alphaherpesvirus 3) of 70 µM.

`Nc1nc(O)c2ncn([C@@H]3CO[C@H](CO)[C@H]3CO)c2n1` showed an IC50 (Human betaherpesvirus 5) greater than 360 µM, an IC50 (Human alphaherpesvirus 1 [2]) of 18 µM and an IC50 (Human alphaherpesvirus 2) of 180 µM. The IC50 [3] was 7 µM, the IC50 (Human alphaherpesvirus 1 [4]) was 180 µM and the ED50 (Mus musculus [5]) was 84 mg/kg/day. The ED50 (Mus musculus [6]) was 52 mg/kg/day, the IC50 (WI-38 [7]) was greater than 700 µM and the IC50 (Vaccinia virus) was greater than 360 µM. The IC50 (Human alphaherpesvirus 3) was 40 µM, the No. of survivors (Mus musculus [8]) was 6 and the No. of survivors (Mus musculus [9]) was 7. It also gave a No. of survivors (Mus musculus [10]) of 9, a No. of survivors (Mus musculus [11]) of 2 and a No. of survivors (Mus musculus [12]) of 6. It also gave a No. of survivors (Mus musculus [13]) of 0, a No. of survivors (Mus musculus [14]) of 9 and a No. of survivors (Mus musculus [15]) of 6. For the same compound, the “Mean day of death” value (Mus musculus [16]) was 14.7, the “Mean day of death” value (Mus musculus [17]) was 9.6 and the “Mean day of death” value (Mus musculus [18]) was 12.3. The “Mean day of death” value (Mus musculus [19]) was 10.1, the “Mean day of death” value (Mus musculus [20]) was 12.2 and the “Mean day of death” value (Mus musculus [21]) was 10.3. For the same compound, the “Mean day of death” value (Mus musculus [22]) was 12.5, the “Mean day of death” value (Mus musculus [23]) was 10.9 and the “Mean day of death” value (Mus musculus [24]) was 9.1.

In the case of `Nc1nc(=O)n([C@@H]2CO[C@H](CO)[C@H]2CO)cc1I`, the IC50 (Human betaherpesvirus 5) is reported as greater than 270 µM, the IC50 (Human alphaherpesvirus 1 [1]) is reported as 140 µM and the IC50 (Human alphaherpesvirus 3) is reported as 14 µM.

`Nc1ncnc2c1ncn2[C@@H]1CO[C@H](CO)[C@H]1CO` showed an IC50 (Human betaherpesvirus 5) of 4 µM, an IC50 (Human alphaherpesvirus 2) of 4 µM and an IC50 [3] of 4 µM. It also gave an IC50 (Human alphaherpesvirus 1 [1]) of 8 µM, an IC50 (Human alphaherpesvirus 1 [4]) of 8 µM and an IC50 (WI-38 [25]) of 90 µM. The IC50 (Vaccinia virus) was 20 µM and the IC50 (Human alphaherpesvirus 3) was 4 µM.

For `Cc1cn([C@@H]2CO[C@H](CO)[C@H]2CO)c(=O)[nH]c1=O`, the IC50 (Human betaherpesvirus 5) was greater than 400 µM, the IC50 [3] was 8 µM and the IC50 (Human alphaherpesvirus 1 [1]) was 4 µM. For the same compound, the IC50 (Human alphaherpesvirus 1 [4]) was greater than 400 µM and the IC50 (Human alphaherpesvirus 3) was 20 µM.
